Active and inactive are the calls of the source. The calls are words filed in the database; no cut-off is given here.
biological target: T1, Transient receptor potential cation channel subfamily V member 1 (Homo sapiens, UniProt Q8NER1); assay: Antagonist activity at human TRPV1 expressed in CHO cells assessed as inhibition of capsaicin-induced TRPV1 activation by FLIPR method; assay type: cell-based; details: not given
T1 sequence (Q8NER1 whole entry): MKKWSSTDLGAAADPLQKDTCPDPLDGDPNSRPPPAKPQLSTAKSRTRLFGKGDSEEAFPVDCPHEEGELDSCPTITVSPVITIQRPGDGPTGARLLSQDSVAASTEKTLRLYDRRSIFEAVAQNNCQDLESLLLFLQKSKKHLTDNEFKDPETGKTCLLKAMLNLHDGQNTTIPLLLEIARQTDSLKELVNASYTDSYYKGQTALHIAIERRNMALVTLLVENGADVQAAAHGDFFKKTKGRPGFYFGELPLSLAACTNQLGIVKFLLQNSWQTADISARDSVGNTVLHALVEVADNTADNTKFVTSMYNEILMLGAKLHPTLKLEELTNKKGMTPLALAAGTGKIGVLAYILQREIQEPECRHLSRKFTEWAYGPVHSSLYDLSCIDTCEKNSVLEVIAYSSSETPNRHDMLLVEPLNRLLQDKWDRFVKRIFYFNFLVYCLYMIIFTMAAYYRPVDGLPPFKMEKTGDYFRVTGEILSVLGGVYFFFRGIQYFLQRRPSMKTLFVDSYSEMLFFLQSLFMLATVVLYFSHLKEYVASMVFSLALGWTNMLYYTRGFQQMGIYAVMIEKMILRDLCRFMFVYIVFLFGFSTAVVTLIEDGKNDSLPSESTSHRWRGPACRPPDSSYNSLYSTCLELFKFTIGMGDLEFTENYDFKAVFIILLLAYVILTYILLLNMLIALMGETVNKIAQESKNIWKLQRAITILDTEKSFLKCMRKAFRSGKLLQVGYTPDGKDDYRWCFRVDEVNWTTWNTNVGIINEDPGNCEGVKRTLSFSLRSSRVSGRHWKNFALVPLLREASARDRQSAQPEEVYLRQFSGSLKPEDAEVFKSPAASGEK

| Ki [nM] | Structure (SMILES) |
| --- | --- |
| 4.9 | CC1CCN(c2nc(C(F)(F)F)ccc2CNC(=O)Cc2cccc(Cl)c2Cl)CC1 |
| 6.9 | CC(C)(C)c1cc(CNC(=O)Cc2cccc(F)c2F)n(-c2cccc(Cl)c2)n1 |
| 19.9 | CC(C)(C)c1cc(CNC(=O)Cc2ccc(F)cc2Cl)n(-c2cccc(Cl)c2)n1 |
| 46 | CC1CCN(c2nc(C(F)(F)F)ccc2CNC(=O)Cc2ccc(Cl)cc2Cl)CC1 |
| 9.8 | CC1CCN(c2nc(C(F)(F)F)ccc2CNC(=O)Cc2ccc(F)c(C(F)(F)F)c2)CC1 |
| 16.7 | CC(C)(C)c1cc(CNC(=O)Cc2ccc(Cl)cc2Cl)n(-c2cccc(Cl)c2)n1 |
| 19 | CC(C)(C)c1cc(CNC(=O)Cc2c(F)cccc2Cl)n(-c2cccc(Cl)c2)n1 |
| 0.3 | CC1CCN(c2nc(C(F)(F)F)ccc2CNC(=O)[C@@H](C)c2ccc(NS(C)(=O)=O)c(F)c2)CC1 (racemic) |
| 3.8 | O=C(Cc1ccc(Cl)c(Cl)c1)NCc1cc(C(F)(F)F)nn1-c1cccc(Cl)c1 |
| 13.7 | O=C(Cc1cc(F)cc(F)c1)NCc1cc(C(F)(F)F)nn1-c1cccc(Cl)c1 |
| 11.5 | O=C(Cc1cccc(F)c1F)NCc1cc(C(F)(F)F)nn1-c1cccc(Cl)c1 |
| 43.3 | O=C(Cc1ccc(F)cc1F)NCc1cc(C(F)(F)F)nn1-c1cccc(Cl)c1 |
| 2.6 | CC1CCN(c2nc(C(F)(F)F)ccc2CNC(=O)Cc2c(F)cccc2Cl)CC1 |
| 38.8 | O=C(Cc1ccc(F)cc1Cl)NCc1cc(C(F)(F)F)nn1-c1cccc(Cl)c1 |
| 20.9 | O=C(Cc1ccc(Cl)c(F)c1)NCc1cc(C(F)(F)F)nn1-c1cccc(Cl)c1 |
| 39.7 | CC1CCN(c2nc(C(F)(F)F)ccc2CNC(=O)Cc2c(Cl)cccc2Cl)CC1 |
| 6.1 | CC1CCN(c2nc(C(F)(F)F)ccc2CNC(=O)Cc2cccc(Cl)c2)CC1 |
| 14.2 | CC1CCN(c2nc(C(F)(F)F)ccc2CNC(=O)Cc2ccc(F)cc2Cl)CC1 |
| 6.3 | O=C(Cc1ccc(Cl)cc1)NCc1cc(C(F)(F)F)nn1-c1cccc(Cl)c1 |
| 22.6 | O=C(Cc1cccc(Cl)c1Cl)NCc1cc(C(F)(F)F)nn1-c1cccc(Cl)c1 |
| 58.9 | O=C(Cc1cc(F)ccc1F)NCc1cc(C(F)(F)F)nn1-c1cccc(Cl)c1 |

| Structure (SMILES) | Ki [nM] |
| --- | --- |
| C[C@H](C(=O)NCc1cc(C(C)(C)C)nn1-c1cccc(Cl)c1)c1ccc(NS(C)(=O)=O)c(F)c1 | 0.3 |

biological target: T1, Transient receptor potential cation channel subfamily V member 1; assay: Agonist activity at human TRPV1 expressed in CHO cells; assay type: cell-based; details: filed as agonist

| Activity | Structure (SMILES) |
| --- | --- |
| Active | CC(C)(C)c1cc(CNC(=O)Cc2ccc(F)c(F)c2)n(-c2cccc(Cl)c2)n1 |
| Active | CC(C)(C)c1cc(CNC(=O)Cc2cccc(Cl)c2)n(-c2cccc(Cl)c2)n1 |
| Active | CC1CCN(c2nc(C(F)(F)F)ccc2CNC(=O)Cc2ccc(F)cc2F)CC1 |
| Active | CC(C(=O)NCc1cc(C(C)(C)C)nn1-c1cccc(Cl)c1)c1ccc(F)cc1F (configuration not stated) |
| Active | CC1CCN(c2nc(C(F)(F)F)ccc2CNC(=O)C(C)c2ccc(F)cc2Cl)CC1 (configuration not stated) |
| Active | CC1CCN(c2nc(C(F)(F)F)ccc2CNC(=O)Cc2ccc(F)cc2)CC1 |
| Active | CC(C(=O)NCc1cc(C(C)(C)C)nn1-c1cccc(Cl)c1)c1ccccc1F (configuration not stated) |
| Active | CC(C(=O)NCc1cc(C(C)(C)C)nn1-c1cccc(Cl)c1)c1ccc(F)c(F)c1 (configuration not stated) |
| Active | CC(C(=O)NCc1cc(C(C)(C)C)nn1-c1cccc(Cl)c1)c1cccc(F)c1 (configuration not stated) |
| Active | CC(C(=O)NCc1cc(C(C)(C)C)nn1-c1cccc(Cl)c1)c1ccc(Cl)c(Cl)c1 (configuration not stated) |
| Active | CC(C(=O)NCc1cc(C(C)(C)C)nn1-c1cccc(Cl)c1)c1cc(F)cc(F)c1 (configuration not stated) |
| Active | CC(C(=O)NCc1cc(C(C)(C)C)nn1-c1cccc(Cl)c1)c1ccc(Cl)c(F)c1 (configuration not stated) |
| Active | CC(C(=O)NCc1cc(C(C)(C)C)nn1-c1cccc(Cl)c1)c1ccc(Cl)cc1Cl (configuration not stated) |
| Active | CC(C(=O)NCc1cc(C(C)(C)C)nn1-c1cccc(Cl)c1)c1ccc(Cl)cc1 (configuration not stated) |
| Active | CC(C)(C)c1cc(CNC(=O)Cc2ccc(F)c(Cl)c2)n(-c2cccc(Cl)c2)n1 |
| Active | CC(C)(C)c1cc(CNC(=O)Cc2ccc(Cl)cc2)n(-c2cccc(Cl)c2)n1 |
| Active | CC(C(=O)NCc1cc(C(C)(C)C)nn1-c1cccc(Cl)c1)c1ccc(F)c(Cl)c1 (configuration not stated) |
| Active | CC1CCN(c2nc(C(F)(F)F)ccc2CNC(=O)C(C)c2ccc(F)cc2)CC1 (configuration not stated) |
| Active | CC1CCN(c2nc(C(F)(F)F)ccc2CNC(=O)Cc2ccc(Cl)cc2)CC1 |
| Active | CC(C)(C)c1cc(CNC(=O)Cc2ccc(F)cc2)n(-c2cccc(Cl)c2)n1 |
| Active | CC(C(=O)NCc1cc(C(C)(C)C)nn1-c1cccc(Cl)c1)c1ccc(F)cc1 (configuration not stated) |
| Active | CC(C)(C)c1cc(CNC(=O)Cc2cccc(F)c2)n(-c2cccc(Cl)c2)n1 |
| Active | CC(C(=O)NCc1cc(C(C)(C)C)nn1-c1cccc(Cl)c1)c1cccc(Cl)c1 (configuration not stated) |
| Active | CC1CCN(c2nc(C(F)(F)F)ccc2CNC(=O)C(C)c2ccc(F)c(F)c2)CC1 (configuration not stated) |
| Active | CC1CCN(c2nc(C(F)(F)F)ccc2CNC(=O)C(C)c2cccc(F)c2)CC1 (configuration not stated) |

biological target: T1, Transient receptor potential cation channel subfamily V member 1; assay: Partial agonist activity at human TRPV1 expressed in CHO cells; assay type: cell-based; details: filed as partial agonist

| Activity | Structure (SMILES) |
| --- | --- |
| Active | CC(C)(C)c1cc(CNC(=O)Cc2cc(F)ccc2F)n(-c2cccc(Cl)c2)n1 |
| Active | O=C(Cc1ccc(F)c(F)c1)NCc1cc(C(F)(F)F)nn1-c1cccc(Cl)c1 |
| Active | CC(C(=O)NCc1cc(C(F)(F)F)nn1-c1cccc(Cl)c1)c1ccc(F)cc1 (configuration not stated) |
| Active | CC(C(=O)NCc1cc(C(F)(F)F)nn1-c1cccc(Cl)c1)c1ccc(F)c(F)c1 (configuration not stated) |
| Active | CC(C(=O)NCc1cc(C(F)(F)F)nn1-c1cccc(Cl)c1)c1ccc(F)cc1F (configuration not stated) |
| Active | CC1CCN(c2nc(C(F)(F)F)ccc2CNC(=O)C(C)c2ccc(Cl)cc2)CC1 (configuration not stated) |
| Active | CC(C)(C)c1cc(CNC(=O)Cc2cc(F)cc(F)c2)n(-c2cccc(Cl)c2)n1 |
| Active | CC1CCN(c2nc(C(F)(F)F)ccc2CNC(=O)Cc2ccc(F)c(F)c2)CC1 |
| Active | CC(C(=O)NCc1cc(C(F)(F)F)nn1-c1cccc(Cl)c1)c1cc(F)cc(F)c1 (configuration not stated) |
| Active | O=C(Cc1ccc(F)cc1)NCc1cc(C(F)(F)F)nn1-c1cccc(Cl)c1 |
| Active | CC1CCN(c2nc(C(F)(F)F)ccc2CNC(=O)C(C)c2ccc(Cl)c(Cl)c2)CC1 (configuration not stated) |
| Active | CC(C)(C)c1cc(CNC(=O)Cc2ccc(F)cc2F)n(-c2cccc(Cl)c2)n1 |
| Active | CC(C(=O)NCc1cc(C(F)(F)F)nn1-c1cccc(Cl)c1)c1cccc(F)c1 (configuration not stated) |
| Active | CC(C)(C)c1cc(CNC(=O)Cc2ccccc2F)n(-c2cccc(Cl)c2)n1 |
| Active | CC(C(=O)NCc1cc(C(C)(C)C)nn1-c1cccc(Cl)c1)c1cc(F)ccc1F (configuration not stated) |
| Active | CC(C)(C)c1cc(CNC(=O)Cc2ccc(Cl)c(F)c2)n(-c2cccc(Cl)c2)n1 |
| Active | CC(C)(C)c1cc(CNC(=O)Cc2ccc(Cl)c(Cl)c2)n(-c2cccc(Cl)c2)n1 |
| Active | CC(C(=O)NCc1cc(C(F)(F)F)nn1-c1cccc(Cl)c1)c1ccc(Cl)cc1 (configuration not stated) |
| Active | CC1CCN(c2nc(C(F)(F)F)ccc2CNC(=O)C(C)c2ccc(Cl)c(F)c2)CC1 (configuration not stated) |
| Active | CC(C(=O)NCc1cc(C(F)(F)F)nn1-c1cccc(Cl)c1)c1cccc(Cl)c1 (configuration not stated) |
| Active | CC1CCN(c2nc(C(F)(F)F)ccc2CNC(=O)Cc2ccc(Cl)c(F)c2)CC1 |
| Active | CC(C(=O)NCc1cc(C(C)(C)C)nn1-c1cccc(Cl)c1)c1ccccc1Cl (configuration not stated) |
| Active | CC(C(=O)NCc1cc(C(C)(C)C)nn1-c1cccc(Cl)c1)c1cccc(F)c1F (configuration not stated) |
| Active | CC(C(=O)NCc1cc(C(C)(C)C)nn1-c1cccc(Cl)c1)c1c(F)cccc1F (configuration not stated) |
| Active | CC1CCN(c2nc(C(F)(F)F)ccc2CNC(=O)C(C)c2ccc(F)cc2F)CC1 (configuration not stated) |
| Active | CC(C(=O)NCc1cc(C(C)(C)C)nn1-c1cccc(Cl)c1)c1cccc(Cl)c1Cl (configuration not stated) |

test system: Mus musculus; assay: Analgesic activity in ip dosed mouse model of formalin-induced paw edema assessed as reduction in pain behaviour by measuring effective dose in 1st phase; assay type: functional; details: not given
Method in brief: (§1)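 Formalin test in mice, with antagonist given by intraperitoneal injection before testing. Nociceptive behaviour was scored separately in the 1st and 2nd phases. Several doses were tested, and ED50 for each phase was derived from the dose-response.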

| Structure (SMILES) | ED50 [mg/kg] |
| --- | --- |
| CC(C)(C)c1cc(CNC(=O)Cc2cccc(F)c2F)n(-c2cccc(Cl)c2)n1 | 50.5 |

test system: Mus musculus; assay: Analgesic activity in ip dosed mouse model of formalin-induced paw edema assessed as reduction in pain behaviour by measuring effective dose in 2nd phase; assay type: functional; details: not given; method in brief: as §1

| Structure (SMILES) | ED50 [mg/kg] |
| --- | --- |
| CC(C)(C)c1cc(CNC(=O)Cc2cccc(F)c2F)n(-c2cccc(Cl)c2)n1 | 29.5 |

test system: Mus musculus; assay: Analgesic activity in ip dosed mouse model of formalin-induced paw edema; assay type: functional, organism-based; details: not given; method in brief: as §1

| Structure (SMILES) | Activity |
| --- | --- |
| CC1CCN(c2nc(C(F)(F)F)ccc2CNC(=O)Cc2c(F)cccc2Cl)CC1 | inactive |

test system: Mus musculus; assay: Analgesic activity in mouse model of formalin-induced paw edema assessed as induction of hyperthermia at 10 mg/kg, ip; assay type: functional, organism-based; details: not given
Method in brief: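 Mice received 10 mg/kg intraperitoneally, and body temperature was then measured to check for hyperthermia.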

| Structure (SMILES) | Activity |
| --- | --- |
| CC(C)(C)c1cc(CNC(=O)Cc2cccc(F)c2F)n(-c2cccc(Cl)c2)n1 | inactive |

From ChEMBL document CHEMBL4808213, “2-(Halogenated Phenyl) acetamides and propanamides as potent TRPV1 antagonists” (Bioorg Med Chem Lett, 2021)
